For 95 compounds, cytotoxicity results are on record in ChEMBL document CHEMBL4513216, “Probing the Open Global Health Chemical Diversity Library for Multistage-Active Starting Points for Next-Generation Antimalarials” (ACS Infect Dis, 2020).

The nature of this data set: Toxicity liver stage against HepG2, at 10uM. As to conditions: human, HepG2-A16-CD81EGFP cells; read-out: INHIBITION
It is filed as cell-based. More on the design: test concentration 10 uM, cell line HepG2-A16-CD81EGFP. In short, it runs like this:
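Uninfected HepG2-A16-CD81EGFP cells, 3 × 10^3 per well, 1536-well, plated on prespotted compound at 10 μM final, parasite-free screening media added to match infected plates; puromycin 10 μM positive, DMSO 0.5% negative; run in parallel with 48 h PbLuc assay at 37 °C, 5% CO2; viability by CellTiter-Glo luminescence, normalized to controls.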
For the compound `COc1ccc(NC(=O)C2CCOC2)c(N2CCN(C(C)=O)CC2)n1` (stereo not given), the cytotoxicity at 10 µM is -12.2%.

On to `Cc1cccc(C(=O)NCc2ccc(CS(N)(=O)=O)cc2)n1`, for which the cytotoxicity at 10 µM was -1.07%.

For the compound `CC(CNCc1ccc(Cl)c(Cl)c1)Oc1ccccn1` (stereo not given), the cytotoxicity at 10 µM was -0.291%.

For the compound `c1cnc(N2CCO[C@H]3CN(Cc4ccsc4)C[C@H]32)nc1`, the cytotoxicity at 10 µM is -82%.

`CCn1cnnc1C1CCN(C(=O)c2cnc(C)s2)CC1`: the cytotoxicity at 10 µM is -8.45%.

For `Cc1nc(CN2C[C@@H]3CN(C(=O)c4ccco4)C[C@@H]3C2=O)cs1`, the cytotoxicity at 10 µM was -77.7%.

On to `O=C1CO[C@@H]2CN(Cc3cccs3)C[C@H]2N1Cc1cccnc1`, for which the cytotoxicity at 10 µM is -77.6%.

For `Cc1cc(-c2n[nH]c3c2CN(S(=O)(=O)c2ccsc2)CC3)c(C)o1`, the cytotoxicity at 10 µM was -15.8%.

Consider `O=C(N[C@@H]1CCC[C@@H](N2CCOCC2)[C@@H]1O)c1cc2ccccc2[nH]1`, for which the cytotoxicity at 10 µM is -26.9%.

Take `Cc1cccc2cc(CN3CCC(O)(CN4CCCC4)CC3)c(=O)[nH]c12`: the cytotoxicity at 10 µM is -14.9%.

With `CCSCCC(=O)NCc1cc2n(n1)CCN(C(=O)N(C)C)C2`, the cytotoxicity at 10 µM is -5.38%.

Consider `CN(C)CCN1CCOCC2(CCCN(C(=O)c3cccc(O)c3)C2)C1` (stereo not given), for which the cytotoxicity at 10 µM was determined as 11.7%.

`CCNC(=O)C1CCN(c2nc(-c3ccco3)nc3c2CCNCC3)C1` (stereo not given): the cytotoxicity at 10 µM is -5.87%.

Take `CC(C)OC[C@H]1CCC[C@]12CN(S(=O)(=O)c1cccs1)CCO2`: the cytotoxicity at 10 µM is -1.52%.

For the compound `Cc1cnn(CC2CN(CC(=O)NCc3ccco3)CCO2)c1` (stereo not given), the cytotoxicity at 10 µM was -1.43%.

As for `Cc1cc(C)nc(NC(=O)NCCCSc2nncn2C)n1`, the cytotoxicity at 10 µM came to 1.74%.

With `CNC(=O)NCC1CCC2(CCN(C(=O)c3cccnc3)CC2)CO1` (stereo not given), the cytotoxicity at 10 µM is -94.9%.

On to `Cc1cccc(C(=O)N2CCCCC2c2nc3cc(F)ccc3[nH]2)n1` (stereo not given), for which the cytotoxicity at 10 µM was -1.99%.

`CNC(=O)CN1CCOCC2(CCCN(Cc3ccc(F)cc3)C2)C1` (stereo not given): the cytotoxicity at 10 µM was 6.88%.

Turning to `Cc1cnn(C2CCCN(C(=O)CCNS(C)(=O)=O)C2)c1` (stereo not given), the cytotoxicity at 10 µM was -28.6%.

Take `O=C(NC1CCCC1)O[C@H]1COCCN(c2nc3ccccc3o2)C1`: the cytotoxicity at 10 µM is -3.51%.

As to `COCCn1ccc(NC(=O)Nc2ccc(C)cc2)n1`, the cytotoxicity at 10 µM was 2.19%.

On to `Cc1ccc(S(=O)(=O)N2CC(C)Oc3ncccc32)c(C)c1` (stereo not given), for which the cytotoxicity at 10 µM was determined as 5.35%.

Take `CS(=O)(=O)NC1CCN(C(=O)CCn2cccn2)CC1`: the cytotoxicity at 10 µM is -7.74%.

For the compound `O=C(c1ccccn1)N1CCCC2(CCN(c3ccsc3)C2=O)C1` (stereo not given), the cytotoxicity at 10 µM was -136%.

Take `CN(C1CCCCC1)S(=O)(=O)NCC1Cc2ccccc2O1` (stereo not given): the cytotoxicity at 10 µM stood at 4.19%.

On to `COCC(=O)N1CCC2(COCc3cnc(-c4ccccc4)nc32)C1` (stereo not given), for which the cytotoxicity at 10 µM was determined as 2.65%.

As to `NC(=O)c1ccc(CNC2CC2)cc1`, the cytotoxicity at 10 µM was found to be 8.57%.

`Cc1nccn1-c1ccc(C(C)NCc2cc[nH]n2)cc1` (stereo not given): the cytotoxicity at 10 µM came to 5.33%.

On to `O=C1CC(NCc2cccc(O)c2)CN1CCc1cccc(Cl)c1` (stereo not given), for which the cytotoxicity at 10 µM was -130%.

For the compound `C[C@@H]1CN(C(=O)c2ccc(=O)[nH]c2)CC[C@@]1(O)C1CCOCC1`, the cytotoxicity at 10 µM is -1.59%.

Turning to `CN1CCN(C(=O)c2cccn2C)Cc2cccnc21`, the cytotoxicity at 10 µM was 5.73%.

As for `CN(CC(=O)NC(Cc1ccccc1)C1CCCC1)S(C)(=O)=O` (stereo not given), the cytotoxicity at 10 µM was 15.1%.

Consider `CC(=O)N1CCC(c2ccnc(Nc3cncnc3)n2)C1` (stereo not given), for which the cytotoxicity at 10 µM was found to be 0.951%.

Regarding `CCCn1ccnc1-c1cccc(NC2CCOC2)c1` (stereo not given), the cytotoxicity at 10 µM is -3.1%.

Take `CCNC(c1ccc(OC)cc1)c1cccnc1` (stereo not given): the cytotoxicity at 10 µM was -3.54%.

Consider `CC(C)c1nnc(CN2CCN(C(C)c3nc(C4CC4)no3)CC2)o1` (stereo not given), for which the cytotoxicity at 10 µM was found to be 3.48%.

Consider `COc1nc2c(cc1C(=O)NCc1nc(CSC)no1)CCC2`, for which the cytotoxicity at 10 µM was -11.7%.

In the case of `COC[C@@]12CCO[C@@H]1CCN(C(=O)Cc1ccc(C)cc1)C2`, the cytotoxicity at 10 µM is 1.47%.

Turning to `Cc1nc(NC(=O)C(C)S(C)(=O)=O)sc1Cc1ccccc1F` (stereo not given), the cytotoxicity at 10 µM turned out to be 9.8%.

Take `COc1ccc(C(CNC(=O)Nc2cn[nH]c2)N2CCOCC2)cc1` (stereo not given): the cytotoxicity at 10 µM was 1.3%.

Take `Cc1nc(CN2CCO[C@H]3[C@@H](OCc4ccccn4)CC[C@@H]32)cs1`: the cytotoxicity at 10 µM was 0.179%.

For `CCS(=O)(=O)Nc1ccn(Cc2ccc(F)cc2Cl)n1`, the cytotoxicity at 10 µM stood at 3.18%.

`CCN1CCC2(C=C(C(=O)NC3CC3)c3ccccc32)CC1`: the cytotoxicity at 10 µM turned out to be 6.2%.

As for `COc1cccc(CC(=O)N2CCCC(c3n[nH]c4nccnc34)C2)c1` (stereo not given), the cytotoxicity at 10 µM turned out to be 4.62%.

With `COCCNC(=O)c1nc2c(s1)CCCN2Cc1ccccc1`, the cytotoxicity at 10 µM amounted to 12.6%.

On to `O=C(c1ccc2cccnc2n1)N(Cc1ccsc1)CC1CCCO1` (stereo not given), for which the cytotoxicity at 10 µM is -15.1%.

As for `O=C1N(Cc2ccccc2F)CCCC12CCN(C1CCSCC1)C2` (stereo not given), the cytotoxicity at 10 µM came out at 0.0366%.

Take `c1cncc(OC[C@@]23CCO[C@@H]2CCN(Cc2cccs2)C3)c1`: the cytotoxicity at 10 µM is 14.6%.

For `COCC(=O)N1CCCC1c1ccc(C(=O)NCc2ccccc2Cl)s1` (stereo not given), the cytotoxicity at 10 µM is -0.909%.

As to `O=C(NC1CCC1)C1=NOC2(CCN(Cc3ccc(F)cc3)C2)C1` (stereo not given), the cytotoxicity at 10 µM is -67.7%.

For `Cc1nc2c(c(NCc3ccccc3)n1)CCN(C(=O)NC(C)C)CC2`, the cytotoxicity at 10 µM amounted to 28.7%.

As to `CC(C(=O)N1CCN(c2ccc(F)cc2)CC1)n1ccnc1` (stereo not given), the cytotoxicity at 10 µM amounted to 1.05%.

For the compound `O=C(CCn1ccc(=O)[nH]c1=O)N1CCC(OCc2cccnc2)CC1`, the cytotoxicity at 10 µM is -15.7%.

For `O=C(Nc1ccccc1)[C@H]1CN2CC[C@H]1C[C@@H]2Cn1cc(CCO)nn1`, the cytotoxicity at 10 µM is -0.843%.

With `CCOCCCn1c(NC(=O)c2ccc(C)nc2)nc2ccccc21`, the cytotoxicity at 10 µM was -6.95%.

Take `CCN1CCN(S(=O)(=O)c2cc(C)c(C)cc2Br)CC1`: the cytotoxicity at 10 µM was -9.74%.

With `O=C(CCN1CCSCC1c1ccccc1)N1CCOCC1` (stereo not given), the cytotoxicity at 10 µM was -12.5%.

On to `CCn1ccnc1CN(C)c1cc(C2CC2)ncn1`, for which the cytotoxicity at 10 µM is -47.9%.

Turning to `O=C1CCCN1CCCNCc1cc(O)c2cccc(Cl)c2n1`, the cytotoxicity at 10 µM came to 4.05%.

As for `O=C(CCNCC(F)(F)F)N1CCC(Nc2cccnn2)CC1`, the cytotoxicity at 10 µM was -1.5%.

As for `CC(C)n1cnnc1CN(C)C(=O)c1ccccc1N1CCOCC1`, the cytotoxicity at 10 µM came to 1.47%.

As to `O=C1CC2(CCCC2)CC(=O)N1Cc1nc2ncccn2n1`, the cytotoxicity at 10 µM was 2.49%.

As for `O=C(COCC1CC1)N1CCCC(n2cncn2)C1` (stereo not given), the cytotoxicity at 10 µM was -3.54%.

Turning to `Cc1cnc(NCCCN2CCCCC2CO)nc1` (stereo not given), the cytotoxicity at 10 µM is -7.17%.

In the case of `N#CC1(C(=O)N2CCC(Nc3cccnn3)CC2)CCCCC1`, the cytotoxicity at 10 µM was 2.87%.

For `Cc1nn(C)c(C)c1CCNC(C)c1ccc(-n2ccnc2C)cc1` (stereo not given), the cytotoxicity at 10 µM was 31.6%.

For the compound `CCC(O)Cn1cc(C2=CCN(Cc3cc(O)nc(C)n3)CC2)cn1` (stereo not given), the cytotoxicity at 10 µM is -9.2%.

With `CC(C)(O)CN1CCN(C(=O)c2cc(Cl)cc3cccnc23)CC1`, the cytotoxicity at 10 µM is -7.93%.

Consider `CC(C)NC(=O)C1CN(C(=O)NCc2ccccc2)CC12CCOCC2` (stereo not given), for which the cytotoxicity at 10 µM is -84.6%.

Consider `CN(Cc1cccc(F)c1)C(=O)CN1CCCC(Cn2cncn2)C1` (stereo not given), for which the cytotoxicity at 10 µM was determined as 4.64%.

Regarding `Cc1cc(CN2CCN(C(C)c3nc(C4CC4)no3)CC2)no1` (stereo not given), the cytotoxicity at 10 µM is 1.35%.

Turning to `Cc1cccc(N2CC[C@@H]3CN(C(=O)c4ccco4)CCO[C@@H]3C2)n1`, the cytotoxicity at 10 µM turned out to be 10.5%.

On to `Cc1nc(C)n(CC2CCCCN2c2ncnc3ccsc23)n1` (stereo not given), for which the cytotoxicity at 10 µM was -2.04%.

With `C[C@@H]1CN(C(=O)[C@H]2CCCO2)C[C@]12CCN(c1ccsc1)C2=O`, the cytotoxicity at 10 µM was -77.8%.

For the compound `CSc1ccccc1CN1C[C@@H]2CC[C@H]1CN(Cc1[nH]cnc1C)C2`, the cytotoxicity at 10 µM was -8.96%.

Take `CN1C(=O)CO[C@H](c2ccc(NC(=O)c3cccnc3)cc2)[C@H]1CO`: the cytotoxicity at 10 µM was 6.15%.

With `COCCN1CC(C(=O)NCc2ccnc(-n3cccn3)c2)CC1=O` (stereo not given), the cytotoxicity at 10 µM is -5.07%.

Consider `O=C(C[S+]([O-])Cc1ccc(F)cc1Cl)N1CCc2sccc2C1` (stereo not given), for which the cytotoxicity at 10 µM is -2.22%.

Take `CCN(CC)Cc1cn2c(n1)CN(C(=O)c1cc(C)on1)CC2`: the cytotoxicity at 10 µM turned out to be 6.17%.

Take `Cc1nn(C)c(Cl)c1C1CCCN1C(=O)c1csnn1` (stereo not given): the cytotoxicity at 10 µM was -0.121%.

For the compound `Cc1cccc(COC[C@@H]2CC[C@H]3[C@H](CCN3Cc3ccco3)O2)n1`, the cytotoxicity at 10 µM is -9.81%.

As to `COc1ccccc1CCNC(=O)N1CCCC(c2nncn2C)C1` (stereo not given), the cytotoxicity at 10 µM is -25.4%.

`O=S(=O)(Cc1ccccc1Cl)NC(CO)c1ccco1` (stereo not given): the cytotoxicity at 10 µM was -6.86%.

As for `OC1(Cn2ccc3ncccc32)CCN(Cc2cc(F)cc(F)c2)CC1`, the cytotoxicity at 10 µM is -5.41%.

Take `CCCn1ncc(CN2CCCC(C(=O)c3ccc(SC)cc3)C2)c1C` (stereo not given): the cytotoxicity at 10 µM was -3.25%.

As to `Cc1noc(CN2CCC(c3ccnn3CCO)CC2)n1`, the cytotoxicity at 10 µM is -9.62%.

With `CCOCC(=O)N1C[C@@H](NC(C)=O)[C@H](c2ccc(OC)cc2)C1`, the cytotoxicity at 10 µM is -9.44%.

On to `O=C(NC1CCN(c2snc3ccccc23)CC1)C1CCC1`, for which the cytotoxicity at 10 µM was 4.5%.

Regarding `Cc1cc(C)n(CC2CN(CC(=O)N3CCNC3=O)CCO2)n1` (stereo not given), the cytotoxicity at 10 µM is -2.38%.

Regarding `CCOC(=O)N1CCC(NCC2CCN(c3cnn(C)c(=O)c3)C2)CC1` (stereo not given), the cytotoxicity at 10 µM came out at 8.39%.

As to `O=C(C1CCCOC1)N(CC(F)F)c1cccc(Cl)c1` (stereo not given), the cytotoxicity at 10 µM stood at 8.27%.

Regarding `CNC(=O)[C@@]12CCO[C@@H]1CCN(S(=O)(=O)c1cccc(F)c1)C2`, the cytotoxicity at 10 µM was -73.8%.

Regarding `CNS(=O)(=O)c1ccc(C(=O)N2CCCCC2c2ccc(C)cc2)o1` (stereo not given), the cytotoxicity at 10 µM is -9.8%.

For `O=C(Nc1cnc(C2CC2)nc1)N1CCC(CN2CCCC2)C1` (stereo not given), the cytotoxicity at 10 µM is 18.8%.
